Measurements from different studies.
Each line is one published result; the experiments were not run side by side.
Target: BMP-2-inducible protein kinase (BMP2K, Homo sapiens, UniProt Q9NSY1)

| SMILES | test | conditions | remaining binding |
| --- | --- | --- | --- |
| CN(c1nccc(-c2cnn3ncccc23)n1)C1CC1 | binding | 1 µM | 100% |
| O=C(O)[C@H]1[C@H](Cn2nnc3ccccc3c2=O)CC[C@@H]1C(=O)c1ccc(OCCC2CCOCC2)cc1 | cell-free assay, competition with immobilised ligand | 1 µM | 86% |
| Cc1cnn2ncc(-c3ccnc(N(C)C)n3)c2c1 | binding | 1 µM | 80% |
| Nc1ncc2c(n1)-c1c([nH]c3ccc(C#CC4CC4)cc13)CCCC2 | binding, competition with immobilised ligand | 1 µM | 88% |
| CNC(=O)c1ccc(Nc2ncc(C(F)(F)F)c(NCc3nccnc3N(C)S(C)(=O)=O)n2)cc1 | cell-free assay, competition with immobilised ligand | 0.1 µM | 81% |
| COc1cnc(Nc2cccc(S(N)(=O)=O)c2)nc1N1CCN(c2ccccc2)C(=O)C1 | binding, competition with immobilised ligand | 1 µM | 80% |
| N[C@H]1CCN(c2nccc(-c3cnn4ncccc34)n2)C1 | binding | 1 µM | 88% |
| O=C(c1ccc(Nc2nccc(-c3cc4ccccc4s3)n2)cc1)N1CCC(N2CCCC2)CC1 | binding, competition with immobilised ligand | 1 µM | 0.5% |
| C[C@@H]1CCN(c2nccc(-c3cnn4ncccc34)n2)C1 | binding | 1 µM | 97% |
| O=C(N1CCS(=O)(=O)CC1)N1C[C@H](c2ccc(OC(F)(F)F)cc2)C[C@H](c2nc(C3CC3)no2)C1 | cell-free assay, competition with immobilised ligand | 1 µM | 97% |
| COc1ccnn2ncc(-c3ccnc(N(C)C)n3)c12 | binding | 1 µM | 100% |
| Cc1nc(N2CC[C@@H](O)C2)ncc1-c1cc(C(F)(F)F)cc2[nH]ncc12 | binding, competition with immobilised ligand | 1 µM | 100% |
| CN(C)c1nccc(-c2cnn3ncccc23)n1 | binding | 1 µM | 100% |
| CNC(=O)Nc1ccc2c(c1)CC[C@@]21OC(=O)N(CC(=O)N(Cc2ccc(F)cc2)[C@@H](C)C(F)(F)F)C1=O | cell-free assay, competition with immobilised ligand | 1 µM | 98% |
| CNC(=O)[C@@H]1CC[C@@H](n2c(-c3ccc4cnccc4c3)nc3ccc(C(=O)NCc4cccc(C(N)=O)c4)cc32)C1 | binding, competition with immobilised ligand | 1 µM | 95% |
| O=C(c1ccc(Nc2ncc(Cl)c(-c3ccc(Cl)s3)n2)cc1)N1CCC(N2CCCC2)CC1 | binding, competition with immobilised ligand | 1 µM | 0.1% |
| F[C@@H]1CCN(c2nccc(-c3cnn4ncccc34)n2)C1 | binding | 1 µM | 100% |
| O=C(c1ccc(Nc2ncc(Cl)c(-c3cc4ccccc4s3)n2)cc1)N1CCC(N2CCCC2)CC1 | binding, competition with immobilised ligand | 1 µM | 0% |
| COc1cc(-c2cn(C3CCc4c(F)cccc4N(CC(F)(F)F)C3=O)nn2)ccc1-n1cnc(C)c1 (stereo not shown) | cell-free assay, competition with immobilised ligand | 1 µM | 100% |
| CCN1CCN(Cc2ccc(C(=O)Nc3ccc(C)c(Oc4ccc5c(c4)CC(=O)N5)c3)cc2C(F)(F)F)CC1 | binding, competition with immobilised ligand | 1 µM | 100% |
| CN(C)c1ncnc(-c2ccc3nc(Nc4cc(CN5CCN(C(=O)CC(F)(F)F)CC5)ccn4)[nH]c3c2)c1Cl | cell-free assay, competition with immobilised ligand | 1 µM | 100% |
| O=C(NCC1CCOCC1)c1n[nH]cc1NC(=O)c1c(F)cccc1F | binding, competition with immobilised ligand | 1 µM | 81% |
